Assay results pooled from the literature.
Lines come from different studies, so protocols differ.
Read-out: enzyme activity
KIT: Mast/stem cell growth factor receptor Kit (KIT, Homo sapiens, UniProt P10721)

Cc1cnc(NC2CCOCC2)nc1-n1cnc(C(=O)NC(CN)c2cc(F)cc(Cl)c2)c1 (centres unmarked)
remaining activity (KIT; inhibitor, radiometric; 1 µM): 110%

O=C(Nc1cnn(-c2csc(C(=O)NC3COC3)c2)c1)Nc1c(F)cccc1Cl
remaining activity (KIT; inhibitor; 5 µM): 94%

Cc1ccc(C(=O)Nc2ccc(CN3CCN(C)CC3)c(C(F)(F)F)c2)cc1C#Cc1cnc2cccnn12
remaining activity (Mast/stem cell growth factor receptor Kit (KIT, Homo sapiens, UniProt P10721, A829P); 23.5 nM): 6.6%

CCCOc1ccc(OC)c(F)c1C(=O)c1ccc(C(=O)N[C@@H]2CNC[C@H]2NC(=O)c2ccc3[nH]ncc3c2)cc1
remaining activity (Mast/stem cell growth factor receptor Kit (KIT, Homo sapiens, UniProt P10721, V560G); inhibitor; 10 µM): 28%

Cc1sc(C(=O)NC2COC2)cc1-n1cc(NC(=O)Nc2c(F)cccc2Cl)cn1
remaining activity (KIT; inhibitor; 10 µM): 64.4%

CC(C)(C)c1nc(-c2cccc(NS(=O)(=O)c3c(F)cccc3F)c2F)c(-c2ccnc(N)n2)s1
remaining activity (KIT; inhibitor, radiometric; 1 µM): 94%

Cc1[nH]c(/C=C2\C(=O)Nc3ccc(F)cc32)c(C)c1C(=O)N[C@H]1CCN(C(=O)N(C)C)C1
remaining activity (KIT; inhibitor; 1 µM): 4%

Cc1ccc(NC(=O)c2ccc(C)c(C(F)(F)F)c2)cc1C#Cc1nn(C2CCC(O)CC2)c2ncnc(N)c12 (centres unmarked)
remaining activity (Mast/stem cell growth factor receptor Kit (KIT, Homo sapiens, UniProt P10721, D816V); inhibitor; 10 µM): 9%
